Compounds with a hit are over-represented: about 2.5% of the library has one in this group of screens.
CDK5 p35 inh – inhibitors of human CDK5/p35 kinase, primary screen, biochemical, single concentration | hit rate 0.01% among 330,000 | inhibition, % at 10 µM | Recombinant CDK5/p35, ADP-Glo luminescence, 60 min | Cyclin-dependent kinase 5 (Homo sapiens) + Cyclin-dependent kinase 5 activator 1 (Homo …;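 active means highest replicate inhibition of at least 50% and at least 75% of replicates reaching 50%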;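 further: plate controls were DMSO neutral control for no effect and GW8510 at 10 µM for full effect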
NSD2 HMT inh – NSD2 histone methyltransferase inhibitors, primary screen, biochemical, AlphaScreen, single concentration, set 2; NSD2 peptide methylation, 120 min; hit rate 0.54% among 310,000; Histone-lysine N-methyltransferase NSD2 (Homo sapiens), O96028; AID 743445, 2014; inhibition, % at 12.5 µM
SR-BI DiI inh – inhibitors of SR-BI mediated HDL lipid uptake, primary screen, ldlA[mSR-BI] cells, fluorescence, single point; ldlA[mSR-BI] CHO cells, DiI-HDL uptake fluorescence, 3 h; inhibition, % at 12.5 µM; hit rate 0.96% among 320,000; AID 488896, 2010;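 active means mean replicate inhibition of at least 70% and a set share of replicates each scoring 70 or more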;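 further: 0% = median of neutral control wells and 100% = median of positive control wells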
dFosB act – activators of delta FosB homodimer, primary screen, biochemical, fluorescence polarization, TAMRA-CDK5 oligo, single point; activation, % at 25 µM; hit rate 0.99% among 340,000; purified delta FosB; percent of positive-control signal above neutral wells; Protein FosB (Mus musculus), P13346;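 active means mean activation above about 17%, with every replicate also reaching it, limit read from the data, passing the limit was not always enough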
Target sequence (P13346 whole entry, looked up): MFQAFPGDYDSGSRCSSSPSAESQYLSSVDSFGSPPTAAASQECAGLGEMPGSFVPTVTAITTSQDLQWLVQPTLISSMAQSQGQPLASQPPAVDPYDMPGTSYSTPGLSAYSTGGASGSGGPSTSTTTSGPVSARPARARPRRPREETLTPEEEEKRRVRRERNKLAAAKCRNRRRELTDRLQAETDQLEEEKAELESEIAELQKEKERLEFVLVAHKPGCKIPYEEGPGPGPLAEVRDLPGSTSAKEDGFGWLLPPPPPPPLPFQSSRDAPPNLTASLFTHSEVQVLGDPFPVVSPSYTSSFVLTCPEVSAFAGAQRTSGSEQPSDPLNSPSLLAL
SR-BI DiI-HDL act – activators of SR-BI mediated DiI-HDL uptake, primary screen, ldlA[mSR-BI] CHO cells, DiI fluorescence; hit rate 0.096% among 320,000; activation, % at 12.5 µM; 3 h; 100 = double the neutral-control signal;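 active means mean replicate activation of at least 60% and every replicate at or above 60%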;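 further: 0% = median plate neutral-control signal and 100% = twice that signal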
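Test system: SR-BI-overexpressing, LDLR-lacking CHO cells; Also added: labelled HDL, 10 µg/mL; Measured by: bottom-read cell fluorescence after medium removal, ex 550/em 595 nm; Timing: 3 h uptake period with compound, 37 °C; Buffer or medium: F12, 0.5% BSA, 25 mM HEPES; Doses: single compound concentration, delivered by pin transfer.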
Dyrk1A ADPGlo – rat Dyrk1A kinase inhibitors, primary screen, biochemical, single point, plate reader; Dual specificity tyrosine-phosphorylation-regulated kinase 1A (Rattus norvegicus), Q63470; ADP-Glo luminescence, NFATc1 peptide; inhibition, % at 12.5 µM; hit rate 0.43% among 310,000;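 further: plate controls were vehicle with enzyme for no effect and no enzyme for full effect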
Dyrk1A artifact – ADP-Glo luciferase interference without Dyrk1A, dose response, artefact control for Dyrk1A inhibitor project, biochemical, luminescence, cherry-pick, set 02; shares compounds with Dyrk1A ADPGlo; ADP-Glo luciferase artifact assay, no Dyrk1A; AC50, µM (titrated, usually from 12 µM), for the others: at the top dose activity change, negative = inhibition; 1,300 tested, under 10 active; AID 588348, 2011;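 active means fitted half-maximal dose AC50 no more than ten times the top valid tested dose, with luminescence dropping as dose rises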
Starred values were filed as active, the others as inactive; i = inactive; nt = no result given. Unless noted, no stated cut-off is given here; in the data, active means inhibition above about 50%; inactive means the rest.

SMILES	CDK5 p35 inh	NSD2 HMT inh	SR-BI DiI inh	dFosB act	SR-BI DiI-HDL act	Dyrk1A ADPGlo	Dyrk1A artifact
CCOc1ccc(-n2c(SCC(=O)Nc3ccc(S(=O)(=O)Nc4nccs4)cc3)nnc2-c2ccccc2)cc1	nt	32	nt	nt	nt	nt	nt
COC(=O)c1cccc2c1-c1ccccc1/C2=N/O	2	2	22	-31	-22	57*	9%
CCN1CCN(C(=O)c2cnn3c(C(F)F)cc(-c4ccc(C)cc4)nc23)CC1	0	10	28	-11	-28	1	nt
COc1cccc(Nc2nc(-c3ccc(O)cc3)cs2)c1	-4	2	58	1	-58	54*	10%
CC1CC(C(=O)Nc2ccccc2)C(=O)O1 (stereo unspecified)	-3	-2	0	-4	0	-5	nt
O=C(Cc1cccc2ccccc12)Nc1ccccc1O	nt	-2	nt	nt	nt	nt	nt
CCN(CC)CCn1c2ccccc2c(=O)c2c(O)ccc(O)c21	3	14	65	-5	-65	85*	7%
c1csc(CNc2ncnc3ccc(-c4ccc5c(c4)OCCO5)cc23)c1	0	nt	10	0	-10	72*	5%
Cc1ccc2nc(/C(C#N)=C\c3cc(O)ccc3[N+](=O)[O-])[nH]c2c1	0	12	-1	7	1	77*	6%
COc1ccc(OC)c(N=c2oc3cc(O)ccc3cc2C(N)=O)c1	0	3	4	-1	-4	81*	6%
O=C1SC(c2ccccc2)=C/C1=C\N1CCCCC1	-1	40	39	-8	-39	68*	8%
COc1ccc2cc3cc(C(=O)NCC4CCCO4)oc3nc2c1 (stereo unspecified)	2	-1	4	-23	-4	54*	10%
CCCCCCCCCCCCN1[C@@H](CC(=O)OC)c2cc(C(F)(F)F)ccc2S1(=O)=O	1	nt	-6	-7	6	53*	12%
O=C(O)c1[nH]c2ccc([N+](=O)[O-])cc2c1-c1ccccc1	1	25	-13	-7	13	53*	9%
Cc1ccc(-c2csc(NC(=O)c3c(C)noc3C)n2)s1	0	nt	65	-8	-65	0	nt
COc1ccc(-c2oc(NC(=O)c3ccc(C)cc3)c(C#N)c2-c2ccc(OC)cc2)cc1	-2	1	45	-9	-45	-3	nt
CCOCCCNC(=O)/C(C#N)=C/c1cc(Br)c(O)c(Br)c1	8	nt	nt	-7	nt	55*	11%
CCC1NC(C(=O)O)Cc2c1[nH]c1ccccc21 (stereo unspecified)	3	nt	2	1	-2	50*	8%
Cc1cc(NC(=O)COC(=O)CCn2c(C)csc2=O)c([N+](=O)[O-])cc1C	nt	1	nt	nt	nt	nt	nt
Cc1ccc(S(=O)(=O)c2c(C(=O)c3ccccc3)cnc3cc4c(cc23)OCCO4)cc1	0	-1	4	-4	-4	-8	nt
COc1cc(/C=C2\SC(N3CCC(C)CC3)=NC2=O)ccc1O	2	18	16	-13	-16	77*	12%
COc1cc(OC)c(OC)cc1/C=N/n1c(COc2ccccc2)n[nH]c1=S	0	4	-8	-4	8	5	nt
O=c1cc(-c2ccccc2Cl)oc2c([N+](=O)[O-])c(O)cc(O)c12	5	nt	16	-6	-16	83*	12%
CNC(=S)N/N=C/c1ccc(-c2cccc(C(=O)O)c2)o1	0	3	nt	1	nt	62*	9%
O=C1NC(=O)/C(=C/c2ccc(O)cc2)S1	-3	1	-34	-7	34	90*	9%
N#Cc1c(N2CCCC2)nc(N)c2c(N)nc(N3CCCC3)cc12	0	nt	52	4	-52	67*	9%

Compound activity from PubChem.
